Assay results pooled from the literature.
Lines come from different studies, so protocols differ.
Target: MAP kinase-activated protein kinase 5 (MAPKAPK5, Homo sapiens, UniProt Q8IW41)
Sequence (Q8IW41 1-473, as in one of the studies): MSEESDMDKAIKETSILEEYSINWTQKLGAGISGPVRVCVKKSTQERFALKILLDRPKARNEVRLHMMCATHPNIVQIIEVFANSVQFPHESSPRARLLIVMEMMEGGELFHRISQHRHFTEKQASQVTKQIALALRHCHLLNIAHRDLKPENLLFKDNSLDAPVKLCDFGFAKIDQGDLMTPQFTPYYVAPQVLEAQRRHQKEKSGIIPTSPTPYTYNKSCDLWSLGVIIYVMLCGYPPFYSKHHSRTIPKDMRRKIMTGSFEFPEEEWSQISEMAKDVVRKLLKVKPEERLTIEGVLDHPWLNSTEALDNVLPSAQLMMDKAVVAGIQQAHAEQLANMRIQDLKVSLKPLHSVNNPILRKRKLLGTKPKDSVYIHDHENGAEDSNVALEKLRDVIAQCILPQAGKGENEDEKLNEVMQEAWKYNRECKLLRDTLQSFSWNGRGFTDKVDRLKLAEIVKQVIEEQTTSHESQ

SMILES | effect on | technique | tested at | remaining binding [%]
COc1cnc(Nc2cccc(S(N)(=O)=O)c2)nc1N1CCN(c2ccccc2)C(=O)C1 | binding | competition with immobilised ligand | 1 µM | 100
FC(F)(F)Oc1cccc(-c2cnc3ccc(-c4ccncc4)nn23)c1 | cell-free assay | competition with immobilised ligand | 5 µM | 71
CN(CCCC(F)(F)F)c1nccc(-c2cnn3ncccc23)n1 | binding |  | 1 µM | 100
O=C(Nc1c[nH]nc1C(=O)NC1CCNCC1)c1cc(F)cc(F)c1 | binding | competition with immobilised ligand | 1 µM | 94
CN(C(=O)c1ccccc1)c1cc(N(C)c2ccc3c(c2)CCc2ccc(C(=O)NCCN4CCOCC4)cc2C3=O)ccc1F | cell-free assay | competition with immobilised ligand | 1 µM | 100
c1cncc(-c2cccc(Nc3nccc(NC4CCCCC4)n3)c2)c1 | binding | competition with immobilised ligand | 10 µM | 100
CC1CCCN1c1nccc(-c2cnn3ncccc23)n1 (stereo not shown) | binding |  | 1 µM | 100
C[C@H](c1ccnc(Nc2nc3ccc(-c4cc(N(C)C)ncn4)cc3[nH]2)c1)N1CCN(C(=O)CC(F)(F)F)CC1 | cell-free assay | competition with immobilised ligand | 0.1 µM | 86
CN(c1nccc(-c2cnn3ncccc23)n1)C1CC1 | binding |  | 1 µM | 99
C=CC(=O)N1CCC(C(=O)NCC(=O)N2CCN(c3nc(-c4cnc(N)nc4C(F)F)nc(N4CCOCC4)n3)CC2)CC1 | binding | competition with immobilised ligand | 1 µM | 92
O=C(Nc1ccc(Oc2ccc(F)cc2)cc1)N1CCc2ncccc2[C@H]1c1ccc(F)cc1 | cell-free assay | competition with immobilised ligand | 1 µM | 75
O=C(NCCCN1CCOCC1)c1ccc(Nc2ncc(Cl)c(-c3ccc(Cl)s3)n2)cc1 | binding | competition with immobilised ligand | 1 µM | 100
CC(=O)Nc1c(C(C)=O)c(=O)n(C)c2nc(-c3ccc(Cl)cc3Cl)c(-c3ccc(Cl)cc3)cc12 | cell-free assay | competition with immobilised ligand | 1 µM | 100
O=C(c1ccc(Nc2ncc(Cl)c(-c3cc4ccccc4s3)n2)cc1)N1CCC(N2CCCC2)CC1 | binding | competition with immobilised ligand | 1 µM | 80
C[C@@H]1CCN(c2nccc(-c3cnn4ncccc34)n2)C1 | binding |  | 1 µM | 69
CCS(=O)(=O)c1cc2cc(C[C@](O)(CC(C)(C)c3ccc(F)cc3C(N)=O)C(F)(F)F)[nH]c2cn1 | cell-free assay | competition with immobilised ligand | 1 µM | 93
CN(C)c1ncc(F)c(-c2cnn3ncccc23)n1 | binding |  | 1 µM | 74
Cn1cc(Cl)c2c(Oc3c(F)cc(Nc4cc(Cl)nc(N)n4)cc3F)ccnc21 | cell-free assay | competition with immobilised ligand | 0.1 µM | 100
C[C@@H](c1ccc(-n2cnc3c(N)ncnc32)cc1)N1CCc2nn(C)c(Cc3ccccc3)c2C1=O | binding | competition with immobilised ligand | 0.1 µM | 76
